Here are results for 1 molecule from ChEMBL document CHEMBL4024713, “Novel aryl piperazines for alleviation of 'andropause' associated prostatic disorders and depression” (Eur J Med Chem, 2017).

Series [1] can be described thus: AUClast in Sprague-Dawley rat prostate at 10 mg/kg, po administered as single dose by LC-MS/MS analysis. To be noted: in vivo. Type of series: ADME, organism-based, Prostate gland. In outline:
(§1)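 Male Sprague Dawley rats (250 ± 25 g), fasted overnight (12-16 h), n = 3 per time point; single 10 mg/kg dose orally by feeding needle, or iv from DMSO solution. Serum, prostate and hypothalamus collected up to 48 h post oral dose; hypothalamus from three rats pooled. LC-MS/MS (MRM, phenacetin internal standard), linear 5-400 ng/mL; noncompartmental and compartmental analysis.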

The nature of series [2]: Cmax in Sprague-Dawley rat serum at 10 mg/kg, iv administered as single dose by LC-MS/MS analysis. Type of series: ADME, organism-based. Details: dose 10 mg/kg, route intravenous. In outline:
as §1

Series [3] can be described thus: Tmax in Sprague-Dawley rat hypothalamus at 10 mg/kg, po administered as single dose by LC-MS/MS analysis. It counts as ADME, organism-based. In outline: as §1
Series [4] has as its system Rattus norvegicus. Briefly: Toxicity in citral-induced prostatic hyperplasia Sprague-Dawley rat model assessed as effect on epididymis weight at 10 mg/kg, po administered once daily coadministered with citral for 21 days measured 24 hrs last post dose. It counts as organism-based. To be noted: in vivo.
The subject of series [5] is Rattus norvegicus. The series is described as follows: Toxicity in citral-induced prostatic hyperplasia Sprague-Dawley rat model assessed as effect on seminal vesicle weight at 10 mg/kg, po administered once daily coadministered with citral for 21 days measured 24 hrs last post dose. To be noted: in vivo. Type of series: organism-based.
The nature of series [6]: Oral bioavailability in Sprague-Dawley rat serum at 10 mg/kg administered as single dose by LC-MS/MS analysis. It counts as ADME, organism-based. The method in brief: as §1
Series [7] deals with Hypothalamus. The series is described as follows: AUClast in Sprague-Dawley rat hypothalamus at 10 mg/kg, po administered as single dose by LC-MS/MS analysis. Type of series: ADME, organism-based. The following applies: in vivo. The method in brief: as §1
The nature of series [8]: Cmax in Sprague-Dawley rat prostate at 10 mg/kg, po administered as single dose by LC-MS/MS analysis. Type of series: ADME, organism-based, Prostate gland. The arrangement: dose 10 mg/kg, route oral. In outline:
as §1

The nature of series [9]: Half life in Sprague-Dawley rat serum at 10 mg/kg, iv administered as single dose by LC-MS/MS analysis. Type of series: ADME, organism-based. In outline: as §1
Series [10] has as its system Mus musculus. The series is described as follows: Toxicity in Swiss albino mouse assessed as effect on locomotor activity at 20 mg/kg, po measured at 5 mins interval for 90 mins by open field test. The following applies: in vivo. It counts as organism-based. The method in brief:
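Male Swiss albino mice in an activity chamber, infrared beam-break counting over 24 intervals of 5 min (120 min). Oral dosing after the 6th interval; six animals per group.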

A short description of series [11]: AUClast in Sprague-Dawley rat serum at 10 mg/kg, iv administered as single dose by LC-MS/MS analysis. Type of series: ADME, organism-based. The arrangement: dose 10 mg/kg, route intravenous, time 0 - last. The method in brief:
as §1

The target in series [12] is T1, Androgen receptor (Homo sapiens) (UniProt P10275).
T1 sequence (whole entry): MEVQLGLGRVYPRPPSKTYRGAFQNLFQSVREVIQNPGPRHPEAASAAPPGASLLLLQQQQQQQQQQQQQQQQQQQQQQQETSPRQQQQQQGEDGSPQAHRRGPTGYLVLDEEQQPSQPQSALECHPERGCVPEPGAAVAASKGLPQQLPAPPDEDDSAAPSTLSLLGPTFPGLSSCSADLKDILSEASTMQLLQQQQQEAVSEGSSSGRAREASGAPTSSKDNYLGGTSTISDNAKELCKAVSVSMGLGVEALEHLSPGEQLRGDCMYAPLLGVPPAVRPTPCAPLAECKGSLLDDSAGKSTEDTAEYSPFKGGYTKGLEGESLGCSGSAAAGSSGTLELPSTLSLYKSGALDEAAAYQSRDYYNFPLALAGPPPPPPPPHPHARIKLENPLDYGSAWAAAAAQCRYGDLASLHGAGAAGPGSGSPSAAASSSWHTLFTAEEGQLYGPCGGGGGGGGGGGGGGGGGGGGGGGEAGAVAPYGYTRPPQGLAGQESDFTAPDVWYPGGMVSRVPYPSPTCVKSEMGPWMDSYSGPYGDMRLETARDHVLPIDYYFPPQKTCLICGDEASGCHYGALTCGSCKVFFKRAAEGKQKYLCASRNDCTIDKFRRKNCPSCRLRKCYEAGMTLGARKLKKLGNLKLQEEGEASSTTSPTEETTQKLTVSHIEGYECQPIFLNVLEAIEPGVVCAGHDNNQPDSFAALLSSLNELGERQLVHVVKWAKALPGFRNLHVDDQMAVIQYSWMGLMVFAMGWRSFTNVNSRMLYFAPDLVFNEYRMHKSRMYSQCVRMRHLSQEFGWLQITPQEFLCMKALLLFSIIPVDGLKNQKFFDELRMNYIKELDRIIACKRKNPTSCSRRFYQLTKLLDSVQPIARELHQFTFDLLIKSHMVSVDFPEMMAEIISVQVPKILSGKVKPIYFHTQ
Briefly: Antagonist activity at AR (unknown origin) expressed in African green monkey COS7 cells at 7.5 uM after 24 hrs by dual luciferase reporter gene assay. Type of series: cell-based. The method in brief: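 Cos7 cells (AR-negative) transiently transfected for 8 h with pARE-E1B-LUC reporter plus pCR3.1.AR expression vector. Then in complete medium, treated with compound at 7.5 μM for 24 h; bicalutamide 3 μM as positive control. Luciferase normalized to pRL-SV40 internal control, expressed as RLU relative to control = 100%.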
For orientation: In a reporter assay the amount or activity of a reporter protein is the signal.

Series [13] can be described thus: Half life in Sprague-Dawley rat hypothalamus at 10 mg/kg, po administered as single dose by LC-MS/MS analysis. Type of series: ADME, organism-based. The method in brief: as §1
Series [14] is described as follows: Ratio of drug level in hypothalamus to serum in Sprague-Dawley rat at 10 mg/kg, po administered as single dose by LC-MS/MS analysis. Type of series: ADME, organism-based. In outline: as §1
A short description of series [15]: Tmax in Sprague-Dawley rat serum at 10 mg/kg, po administered as single dose by LC-MS/MS analysis. It counts as ADME, organism-based. The method in brief: as §1
The subject of series [16] is Hypothalamus. Briefly: Volume of distribution at steady state in Sprague-Dawley rat hypothalamus at 10 mg/kg, po administered as single dose by LC-MS/MS analysis. It counts as ADME, organism-based. The following applies: in vivo. The method in brief:
as §1

For series [17], the system named is Mus musculus. The series is described as follows: Anti-depressant like activity in Swiss albino mouse assessed as reduction in immobility time at 20 mg/kg, po measured for 5 mins by tail suspension test. It counts as functional, organism-based. In outline:
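Male Swiss albino mice dosed orally in 1% gum acacia; imipramine as standard. Each mouse suspended by the tail with tape to a horizontal bar 60 cm above the table. Immobility (no limb or body movement other than respiration) recorded for 5 min after 1 min acclimatization; N = 5.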

Series [18] in a line: Clearance in Sprague-Dawley rat serum at 10 mg/kg, po administered as single dose by LC-MS/MS analysis. It counts as ADME, organism-based. In outline: as §1
Series [19] relates to Mus musculus. The series is described as follows: Toxicity in Swiss albino mouse assessed as latency time to fall at 20 mg/kg, po measured at 1 hr interval for 4 hrs by rotarod test. It counts as organism-based. To be noted: in vivo. In outline:
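Mice trained on the rotarod (5 to 10 rpm), 2 min trials, 3 per day for two days. On day 3, tested before oral dosing and at 1, 2, 3 and 4 h after, recording latency to fall.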
On the technique in general: In the rotarod test animals must keep their balance on a rotating rod.

The nature of series [20]: Volume of distribution at steady state in Sprague-Dawley rat prostate at 10 mg/kg, po administered as single dose by LC-MS/MS analysis. Type of series: ADME, organism-based, Prostate gland. The following applies: in vivo. The method in brief:
as §1

Series [21] is described as follows: Ratio of drug level in prostate to serum in Sprague-Dawley rat at 10 mg/kg, po administered as single dose by LC-MS/MS analysis. Type of series: ADME, organism-based. In outline:
as §1

A short description of series [22]: Half life in Sprague-Dawley rat prostate at 10 mg/kg, po administered as single dose by LC-MS/MS analysis. It counts as ADME, organism-based, Prostate gland. In outline:
as §1

Active and inactive are the calls of the source. No cut-off for these calls is given here.

Broadly, the Cmax is the peak of the concentration-time curve. In general, Tmax refers to the time from dosing to the highest level. Usually bioavailability stands for the share of a dose that reaches the circulation, judged against a reference dose that is usually intravenous. By half-life is commonly meant the time in which the quantity being followed falls by half. For orientation: AUC(0-t) means the area under the concentration-time curve up to a stated or last time point. By Kp is commonly meant the ratio of the level in a tissue or fluid to that in plasma or blood. In general, CL/F refers to clearance divided by bioavailability, as obtained after extravascular dosing. As for `c1ccc(N2CCN(CCCN3CCN(c4ccccn4)CC3)CC2)nc1`, the AUClast is 10.7 µg·h/g in series [1] and 4.2 µg·h/g in series [7]. In addition, the Cmax in [2] stood at 520 ng/mL; in series [8], 572 ng/g. Further, the Tmax in [3] and in series [15] was 1 h in each case. For the same molecule, the Activity result in [4], in series [5] and in series [10] was “Non-Toxic” in each case. The molecule further had a bioavailability in series [6] of 35.4%. The half-life in series [9] is 5.2 h; in [13], 129 h; in series [22], 155 h. In [11], this molecule yielded an area under the curve AUC(0-t) of 2500 ng·h/mL. For the same molecule, the result in [12] and in series [17] was Active. The values for the Kp in series [14] and in [21] were 4.6 and 11.8, respectively. Besides, the Vdss in series [16] was determined as 6.6 g/kg; in series [20], 3.6 g/kg. Also, the apparent clearance CL/F in series [18] was 65 mL/min/kg. In series [19], the Time was determined as 120 s.
